Measured values: ChEMBL document CHEMBL1147016, “Vasorelaxant activity of phthalazinones and related compounds” (Bioorg Med Chem Lett, 2006)
Values belong to the compound of their own block, whether it stands above or below them.

Key:
[1] = biological target: T1, Alpha-1D adrenergic receptor (Rattus norvegicus) (UniProt P23944); test: Inhibition of phenylephrine-stimulated Wistar rat aorta contraction at 10 uM; format: functional, tissue-based; parameters: scale not given: the % may be the effect or the level left
T1 sequence (whole entry): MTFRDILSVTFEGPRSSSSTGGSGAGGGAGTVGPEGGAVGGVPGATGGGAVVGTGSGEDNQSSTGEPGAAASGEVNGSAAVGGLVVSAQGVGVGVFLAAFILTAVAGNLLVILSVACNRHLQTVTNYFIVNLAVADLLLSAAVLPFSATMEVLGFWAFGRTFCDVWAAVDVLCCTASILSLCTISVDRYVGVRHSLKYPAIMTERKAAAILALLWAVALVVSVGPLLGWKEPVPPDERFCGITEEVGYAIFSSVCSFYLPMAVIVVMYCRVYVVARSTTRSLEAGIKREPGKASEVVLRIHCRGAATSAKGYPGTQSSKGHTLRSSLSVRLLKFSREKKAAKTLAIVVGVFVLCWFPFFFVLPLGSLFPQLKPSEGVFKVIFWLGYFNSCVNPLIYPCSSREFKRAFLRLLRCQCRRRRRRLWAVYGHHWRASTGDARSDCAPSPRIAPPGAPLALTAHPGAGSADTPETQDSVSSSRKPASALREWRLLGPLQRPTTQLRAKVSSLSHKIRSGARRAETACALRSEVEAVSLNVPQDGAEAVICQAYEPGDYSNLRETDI
Method in brief: (§1)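 Isolated rat aorta rings equilibrated 1 h at 2 g resting tension in Krebs solution, changed periodically. Contracted with 10^-5 M phenylephrine; at steady maximal contraction compounds added progressively over 30 min up to 10^-5 M or 10^-4 M. Responses read after 30 min as % relaxation of PE contraction; EC50 calculated when relaxation exceeded 60%.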

[2] = biological target: T2, Alpha-1D adrenergic receptor (Rattus norvegicus, UniProt P23944); test: Vasorelaxation of phenylephrine-stimulated Wistar rat aorta contraction; format: functional, tissue-based; method in brief: as §1
T2 sequence (P23944 whole entry): T1 sequence (whole entry)

[3] = biological target: T1, Alpha-1D adrenergic receptor (Rattus norvegicus); test: Inhibition of phenylephrine-stimulated Wistar rat aorta contraction at 100 uM; format: functional, tissue-based; parameters: scale not given: the % may be the effect or the level left; method in brief: as §1
[4] = biological target: T3, Alpha-1A adrenergic receptor (Rattus norvegicus) (UniProt P43140); test: Affinity to Adrenergic alpha-1A receptor in Wistar rat vas deferens; format: tissue-based
T3 sequence (whole entry): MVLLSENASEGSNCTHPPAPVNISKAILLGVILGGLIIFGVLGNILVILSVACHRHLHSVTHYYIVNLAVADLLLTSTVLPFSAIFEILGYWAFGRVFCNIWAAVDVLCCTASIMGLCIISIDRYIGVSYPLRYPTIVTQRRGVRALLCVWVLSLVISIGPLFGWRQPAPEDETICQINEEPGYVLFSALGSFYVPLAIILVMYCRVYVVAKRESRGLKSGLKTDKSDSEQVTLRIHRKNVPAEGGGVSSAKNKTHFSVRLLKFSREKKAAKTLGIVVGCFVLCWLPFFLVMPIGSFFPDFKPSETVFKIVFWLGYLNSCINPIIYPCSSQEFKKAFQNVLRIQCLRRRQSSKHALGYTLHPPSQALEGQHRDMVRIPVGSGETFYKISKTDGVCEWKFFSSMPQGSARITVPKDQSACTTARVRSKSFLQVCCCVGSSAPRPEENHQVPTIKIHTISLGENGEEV
Method in brief: (§2)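 Wistar rat vas deferens cleaned of connective tissue, held in Krebs–Henseleit at 37 °C, 95% O2–5% CO2, 1 g resting tension. Control noradrenaline concentration–response curve obtained, tissue then equilibrated with a fixed compound concentration for at least 30 min before a second NA curve. Time-matched controls; responses as % of control maximum; means ± SE.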

[5] = biological target: T3, Alpha-1A adrenergic receptor (Rattus norvegicus); test: Inhibition of noradrenaline-stimulated Wistar rat vas deferens contraction at 10 uM; format: functional; method in brief: as §2
[6] = biological target: T3, Alpha-1A adrenergic receptor (Rattus norvegicus); test: Inhibition of noradrenaline-stimulated Wistar rat vas deferens contraction at 1 uM; format: functional; method in brief: as §2
[7] = biological target: T4, Alpha-1A adrenergic receptor (Rattus norvegicus, UniProt P43140); test: Vasorelaxation of noradrenaline-stimulated Wistar rat vas deferens contraction; format: functional, tissue-based; method in brief: as §2
T4 sequence (P43140 whole entry): T3 sequence (whole entry)

[8] = biological target: T1, Alpha-1D adrenergic receptor (Rattus norvegicus); test: Affinity to Adrenergic Alpha-1D receptor in Wistar rat aorta; format: tissue-based
Method in brief: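 Rat aorta rings stabilised, then cumulative vasoconstrictor additions until plateau; contraction as % of control response. Protocol repeated after 30 min compound incubation.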

[9] = biological target: T5, Alpha-1B adrenergic receptor (Rattus norvegicus) (UniProt P15823); test: Affinity to Adrenergic alpha-1B receptor in Wistar rat spleen; format: tissue-based
T5 sequence (whole entry): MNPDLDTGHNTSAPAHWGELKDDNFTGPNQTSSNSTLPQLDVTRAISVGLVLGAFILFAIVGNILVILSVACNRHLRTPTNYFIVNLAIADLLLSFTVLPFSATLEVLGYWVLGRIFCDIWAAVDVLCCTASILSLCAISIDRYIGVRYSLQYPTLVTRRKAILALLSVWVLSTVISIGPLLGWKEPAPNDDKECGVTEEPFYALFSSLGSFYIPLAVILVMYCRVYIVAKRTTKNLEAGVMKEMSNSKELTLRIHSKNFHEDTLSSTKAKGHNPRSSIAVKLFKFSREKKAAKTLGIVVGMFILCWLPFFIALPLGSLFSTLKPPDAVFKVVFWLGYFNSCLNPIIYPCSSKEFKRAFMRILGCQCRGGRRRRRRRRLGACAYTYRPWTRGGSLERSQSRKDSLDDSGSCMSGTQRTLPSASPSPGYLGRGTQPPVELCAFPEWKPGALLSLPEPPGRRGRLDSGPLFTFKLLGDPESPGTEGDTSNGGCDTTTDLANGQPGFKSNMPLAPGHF
Method in brief: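 Longitudinal rat spleen strips at 1 g tension in Krebs, 37 °C. After stabilisation, single 10^-4 M phenylephrine dose, washout, then PE dose–response curves on two separate strips, control and after 30 min incubation with compound. Values as % of the first PE response.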

Structure (SMILES): O=c1c2ccccc2c(Cc2ccc(Cl)cc2)nn1-c1ccc([N+](=O)[O-])cc1
- EC50 [2]: 29 µM

Structure (SMILES): COc1ccc(Cc2nn(-c3ccccc3)c(=O)c3ccccc23)cc1OC
- EC50 [2]: > 100 µM

Structure (SMILES): COc1ccc(CCc2cc(O)cc(OC)c2C(=O)O)cc1
- Activity [3]: 34%

Structure (SMILES): Oc1nnc(Cc2ccc(Cl)cc2)c2ccccc12
- Activity [1]: 89.9%
- pD'2 [4]: 5.4
- inhibition [5]: 76.3%
- inhibition [6]: 16.3%

Structure (SMILES): CSc1ccc(Cc2nn(C(C)(C)C)c(=O)c3ccccc23)cc1
- EC50 [2]: > 100 µM

Structure (SMILES): CSc1ccc(Cc2n[nH]c(=O)c3ccccc23)cc1
- EC50 [2]: 5.5 µM

Structure (SMILES): COc1ccc(Cc2nn(C)c(=O)c3ccccc23)cc1
- Activity [3]: 61.6%
- EC50 [2]: < 100 µM

Structure (SMILES): Cn1nc(Cc2ccc(Cl)c(Cl)c2)c2ccccc2c1=O
- Activity [1]: 60.3%
- EC50 [2]: 4.9 µM

Structure (SMILES): C=CCn1nc(Cc2ccc(SC)cc2)c2ccccc2c1=O
- EC50 [2]: > 100 µM

Structure (SMILES): CCn1nc(Cc2ccc(Cl)cc2)c2ccccc2c1=O
- EC50 [2]: 1.3 µM

Structure (SMILES): Cn1nc(Cc2ccccc2Cl)c2ccccc2c1=O
- Activity [1]: 84%
- EC50 [2]: 1.4 µM

Structure (SMILES): OC1(Cc2ccc3c(c2)OCO3)c2ccccc2C2=NCCN21 (stereo unspecified)
- Activity [1]: 47%

Structure (SMILES): O=c1c2ccccc2c(Cc2ccc(Cl)cc2)nn1-c1ccccc1
- EC50 [2]: > 100 µM

Structure (SMILES): CSc1ccc(Cc2nnc(O)c3ccccc23)cc1
- Activity [1]: 66%

Structure (SMILES): COc1ccc(CC(=O)c2ccccc2C(=O)N2CCCCC2)cc1OC
- Activity [1]: 30%

Structure (SMILES): CCCCn1nc(Cc2ccc(Cl)cc2)c2ccccc2c1=O
- EC50 [2]: > 100 µM

Structure (SMILES): Oc1nnc(Cc2ccc(Cl)cc2Cl)c2ccccc12
- Activity [1]: 61.3%
- EC50 [2]: < 10 µM

Structure (SMILES): Oc1nnc(Cc2ccc3c(c2)OCO3)c2ccccc12
- Activity [1]: 86.7%
- EC50 [2]: 2.9 µM
- EC50 [7]: 3 µM
- pD'2 [4]: 5.5
- inhibition [5]: 78.8%
- inhibition [6]: 24.3%

Structure (SMILES): COc1ccc(CCc2cc(O)cc(OC)c2C(=O)N2CCCCC2)cc1
- Activity [3]: 51%

Structure (SMILES): O=c1c2ccccc2c(Cc2ccc(Cl)cc2)nn1-c1ccc(Br)cc1
- EC50 [2]: > 30 µM

Structure (SMILES): Cn1nc(Cc2cccc3ccccc23)c2ccccc2c1=O
- Activity [1]: 39.8%
- EC50 [2]: 14 µM

Structure (SMILES): CCn1nc(Cc2ccc(OC)c(OC)c2)c2ccccc2c1=O
- EC50 [2]: 5.3 µM

Structure (SMILES): CCCCn1nc(Cc2ccc(SC)cc2)c2ccccc2c1=O
- EC50 [2]: > 100 µM

Structure (SMILES): C=CCn1nc(Cc2ccc(Cl)cc2)c2ccccc2c1=O
- EC50 [2]: 2.6 µM
- EC50 [7]: 4.4 µM
- pD'2 [4]: 5.4
- inhibition [5]: 70.4%
- inhibition [6]: 16.9%

Structure (SMILES): Cn1nc(Cc2ccc3c(c2)OCO3)c2ccccc2c1=O
- Activity [1]: 90.2%
- EC50 [2]: 0.93 µM

Structure (SMILES): Cn1nc(Cc2ccccc2)c2ccccc2c1=O
- Activity [1]: 55.7%
- EC50 [2]: ≤ 10 µM
- EC50 [7]: 1.5 µM
- pD'2 [4]: 5.8
- inhibition [5]: 98.8%
- inhibition [6]: 36.6%

Structure (SMILES): Oc1nnc(Cc2cccc3ccccc23)c2ccccc12
- Activity [1]: 79.2%
- EC50 [2]: 4.4 µM

Structure (SMILES): COc1ccc(Cc2nn(-c3ccc([N+](=O)[O-])cc3)c(=O)c3ccccc23)cc1OC
- EC50 [2]: > 100 µM

Structure (SMILES): CCCCn1nc(Cc2ccc(OC)c(OC)c2)c2ccccc2c1=O
- EC50 [2]: 5.4 µM

Structure (SMILES): COc1ccc(Cc2nnc(O)c3ccccc23)cc1OC
- Activity [1]: 83.8%
- EC50 [2]: 3.7 µM

Structure (SMILES): CSc1ccc(Cc2nn(-c3ccccc3)c(=O)c3ccccc23)cc1
- EC50 [2]: > 100 µM

Structure (SMILES): CSc1ccc(Cc2nn(-c3ccc(Br)cc3)c(=O)c3ccccc23)cc1
- EC50 [2]: > 100 µM

Structure (SMILES): COc1cc(Cc2nnc(O)c3ccccc23)cc(OC)c1OC
- Activity [3]: 34.3%
- EC50 [2]: > 100 µM

Structure (SMILES): O=c1[nH]nc(Cc2ccc(Cl)cc2)c2ccccc12
- EC50 [2]: 0.79 µM
- EC50 [7]: 3.9 µM

Structure (SMILES): Cn1nc(Cc2ccc(Cl)cc2)c2ccccc2c1=O
- Activity [1]: 99.3%
- pD'2 [8]: 5.4
- EC50 [2]: 0.43 µM
- EC50 [7]: 0.81 µM
- pD'2 [4]: 6.1
- inhibition [5]: 95.4%
- inhibition [6]: 61.5%
- pD'2 [9]: 5.55

Structure (SMILES): O=c1[nH]nc(Cc2ccccc2)c2ccccc12
- Activity [1]: 53%
- EC50 [2]: ≤ 10 µM

The remaining lines, values ahead:

- Activity [1]: 87.2%
- EC50 [2]: 0.93 µM
Structure (SMILES): CSc1ccc(Cc2nn(C)c(=O)c3ccccc23)cc1

- Activity [1]: 76.3%
- EC50 [2]: 1.9 µM
Structure (SMILES): Oc1nnc(Cc2ccccc2Cl)c2ccccc12

- Activity [1]: 70%
Structure (SMILES): COc1ccc(C(=O)C(=O)c2ccccc2C(=O)N2CCCCC2)cc1OC

- EC50 [2]: 10 µM
Structure (SMILES): COc1ccc(Cc2nn(C(C)(C)C)c(=O)c3ccccc23)cc1OC

- Activity [1]: 44.6%
- EC50 [2]: > 10 µM
Structure (SMILES): Cn1nc(Cc2ccc3ccccc3c2)c2ccccc2c1=O

- EC50 [2]: 9.8 µM
Structure (SMILES): C=CCn1nc(Cc2ccc(OC)c(OC)c2)c2ccccc2c1=O

- EC50 [2]: > 100 µM
Structure (SMILES): COc1ccc(Cc2nn(-c3ccc(Br)cc3)c(=O)c3ccccc23)cc1OC

- Activity [1]: 80.7%
- EC50 [2]: 1.2 µM
Structure (SMILES): Cn1nc(Cc2ccc(Cl)cc2Cl)c2ccccc2c1=O

- Activity [1]: 53.8%
- EC50 [2]: ≤ 10 µM
Structure (SMILES): Oc1nnc(Cc2ccc(Cl)c(Cl)c2)c2ccccc12

- EC50 [2]: > 100 µM
Structure (SMILES): CCn1nc(Cc2ccc(SC)cc2)c2ccccc2c1=O

- EC50 [2]: > 100 µM
Structure (SMILES): CSc1ccc(Cc2nn(-c3ccc([N+](=O)[O-])cc3)c(=O)c3ccccc23)cc1

- EC50 [2]: > 100 µM
Structure (SMILES): CC(C)(C)n1nc(Cc2ccc(Cl)cc2)c2ccccc2c1=O

- Activity [1]: 43.9%
- EC50 [2]: > 10 µM
Structure (SMILES): Oc1nnc(Cc2ccc3ccccc3c2)c2ccccc12

- Activity [3]: 39.3%
- EC50 [2]: > 10 µM
Structure (SMILES): COc1ccc(Cc2nnc(O)c3ccccc23)cc1

- Activity [1]: 16.7%
- EC50 [2]: > 10 µM
Structure (SMILES): COc1cc(Cc2nn(C)c(=O)c3ccccc23)cc(OC)c1OC

- Activity [1]: 67.7%
- EC50 [2]: 2.2 µM
Structure (SMILES): COc1ccc(Cc2nn(C)c(=O)c3ccccc23)cc1OC
